These results are taken from publication PMC4062594 (Nature chemical biology, 2014).

Assay [1] concerns the target T1, PTP1B1-405 (Homo sapiens, UniProt P18031).
T1 sequence (P18031 1-405): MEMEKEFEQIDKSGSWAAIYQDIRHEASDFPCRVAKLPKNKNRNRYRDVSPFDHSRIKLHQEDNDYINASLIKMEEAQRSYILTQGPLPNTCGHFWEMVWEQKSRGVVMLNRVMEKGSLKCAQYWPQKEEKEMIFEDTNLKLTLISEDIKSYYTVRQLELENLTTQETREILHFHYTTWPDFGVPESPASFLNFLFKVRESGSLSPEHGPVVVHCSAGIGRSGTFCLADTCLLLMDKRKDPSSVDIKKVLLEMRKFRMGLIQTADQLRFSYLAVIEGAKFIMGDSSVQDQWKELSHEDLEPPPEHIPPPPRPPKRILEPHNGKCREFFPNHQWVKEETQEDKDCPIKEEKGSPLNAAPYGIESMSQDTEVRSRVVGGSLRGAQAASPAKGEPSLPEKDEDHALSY
The assay is described as follows: PTP assay with DiFMUP substrate. Type of assay: biochemical.

Assay [2] concerns the target T2, PTP1B1-321 (Homo sapiens, UniProt P18031).
T2 sequence (P18031 1-321): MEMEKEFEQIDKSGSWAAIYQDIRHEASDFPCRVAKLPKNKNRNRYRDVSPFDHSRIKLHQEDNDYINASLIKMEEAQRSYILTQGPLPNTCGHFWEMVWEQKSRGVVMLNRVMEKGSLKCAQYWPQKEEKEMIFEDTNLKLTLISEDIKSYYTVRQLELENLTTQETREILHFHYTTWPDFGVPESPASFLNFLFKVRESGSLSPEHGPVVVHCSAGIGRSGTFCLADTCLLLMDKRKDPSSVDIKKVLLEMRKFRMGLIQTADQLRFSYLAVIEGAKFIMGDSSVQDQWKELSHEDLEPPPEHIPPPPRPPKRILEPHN
Briefly: Direct binding assay with [3H]-MSI-1436. The following applies: scintillation counting. In short, it runs like this: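 Protein was captured on Ni-NTA beads (10 min, 25°C) and washed three times with buffer containing 150 mM NaCl. Bound ligand was measured by scintillation and bead-bound protein by BCA. Free ligand was calculated as total minus bound, for Scatchard analysis.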

The target of assay [3] is T1, PTP1B1-405. Briefly: Gel filtration. (In general: In gel filtration, larger molecules generally elute earlier.)
Assay [4] addresses T3, PTP1B1-405 V370P (Homo sapiens, UniProt P18031, V370P).
T3 sequence (P18031 1-405 V370P): T1 sequence (P18031 1-405) with V370P
The assay is described as follows: PTP assay, helix α9′ point mutant. Particulars: S372P, R373P versus wild type. Type of assay: biochemical.

The target of assay [5] is T4, PTP1B (1-367) (Homo sapiens, UniProt P18031).
T4 sequence (P18031 1-367): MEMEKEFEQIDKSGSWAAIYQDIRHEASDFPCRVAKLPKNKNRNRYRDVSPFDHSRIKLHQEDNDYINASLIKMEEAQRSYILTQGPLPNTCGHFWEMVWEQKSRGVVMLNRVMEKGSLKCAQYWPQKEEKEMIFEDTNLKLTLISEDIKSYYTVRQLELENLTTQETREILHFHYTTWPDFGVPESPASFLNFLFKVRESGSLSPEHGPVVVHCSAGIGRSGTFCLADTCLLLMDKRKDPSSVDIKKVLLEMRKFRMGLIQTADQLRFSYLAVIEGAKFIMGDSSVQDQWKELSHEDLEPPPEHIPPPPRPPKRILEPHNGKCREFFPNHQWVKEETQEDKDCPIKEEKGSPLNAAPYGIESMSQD
Briefly: PTP assay, truncation mutant. Type of assay: biochemical. The following applies: similar to PTP1B1-321. In short, it runs like this: (§1)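 Continuous fluorescence PTP assay with 10 nM purified PTP1B and 10 μM DiFMUP substrate. Emission at 450 nm was monitored for 20 minutes.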

Assay [6] has as its target T5, PTP1B (1-346) (Homo sapiens, UniProt P18031).
T5 sequence (P18031 1-346): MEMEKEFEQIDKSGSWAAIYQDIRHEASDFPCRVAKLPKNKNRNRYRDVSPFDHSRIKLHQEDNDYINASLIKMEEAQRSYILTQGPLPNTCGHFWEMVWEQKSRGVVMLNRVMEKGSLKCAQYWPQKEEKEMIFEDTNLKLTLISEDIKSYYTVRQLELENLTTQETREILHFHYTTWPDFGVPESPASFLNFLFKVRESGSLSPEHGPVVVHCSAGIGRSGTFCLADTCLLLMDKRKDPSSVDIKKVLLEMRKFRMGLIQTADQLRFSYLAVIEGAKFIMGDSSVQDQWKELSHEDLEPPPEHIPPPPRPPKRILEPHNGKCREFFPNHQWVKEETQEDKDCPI
The assay is described as follows: PTP assay, truncation mutant. It counts as biochemical. The following applies: similar to PTP1B1-321. Summed up: as §1

For assay [7], the target named is T1, PTP1B1-405. The assay is described as follows: Binding of recombinant protein to bead-immobilized compound. Particulars: in vitro. Summed up:
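Beads were washed in the same buffer plus 0.01% NP-40 and 1% glycerol, then heat-eluted in SDS sample buffer. Eluates were run on 10% SDS-PAGE and stained with Coomassie or silver.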

Assay [8] relates to 10A.B2 cells. Briefly: Cell migration assay. The following applies: 2D culture, similar extent to PTP1B-directed shRNA. Type of assay: cell-based.
In assay [9] the test system is SKBR3 cells. Briefly: Cell migration assay. It counts as cell-based. The following applies: HER2-positive, MSI-1436 5 µM.
Assay [10] concerns panel of breast cancer cells. Briefly: Annexin/PI staining. It counts as cell-based. Particulars: cells sensitive to Lapatinib. In short, it runs like this:
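Cells (1 × 10^5) plated in 6-well plates in growth medium, left untreated or given test compound at 2 and 5 μM. Stained with annexin and PI per kit instructions, then analysed by flow cytometry.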

Assay [11] has as its system BT474 xenografts re-expressing wild type or L192A/S372P PTP1B. Briefly: BT474 xenografts with PTP1B suppressed and re-expressed. Type of assay: in vivo, mouse. The following applies: 5 mg/kg, two independent experiments. In short, it runs like this: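 BT474 cells with PTP1B suppressed by RNAi and re-expressing wild type or mutant PTP1B were used. Luciferase-expressing cells (5×10^6) were injected orthotopically into mammary fat pads of SCID-beige mice in 1:1 DMEM/growth factor-reduced Matrigel. Mice were randomised to saline or test compound 5 mg/kg i.p. every third day. Tumours were followed by luciferin imaging and by palpation (volume = width2 × length/2) three times weekly.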

Substitutions are numbered along the chain they refer to.

On to `CC(C)[C@@H](CC[C@@H](C)[C@H]1CC[C@H]2[C@@H]3[C@H](O)C[C@H]4C[C@@H](NCCCNCCCCNCCCN)CC[C@]4(C)[C@H]3CC[C@]12C)OS(=O)(=O)O` [MSI-1436, Trodusquemine], for which the mode of inhibition entry in assay [1] is given as “reversible non-competitive inhibitor”. Moreover, the stoichiometry in [2] was 1 mol/mol. The “oligomerization of the phosphatase” value in [3] was “did not cause the phosphatase to oligomerize”. Also, the “calculated molecular weight of PTP1B1-405” value in assay [3] (in the presence of the inhibitor (~47k in the absence)) is on record as ~ 43 k. The “increase of Ki by helix-destabilizing Pro mutations” value in assay [4] was 10–20 fold. Further, the “inhibitory potency compared to PTP1B1-405 and PTP1B1-394” value in assay [5] and in assay [6] was “lower” each time. Also, the “binding to bead-immobilized compound” value in assay [7] was “bound”. Besides, the values for the migration result in [8] and in [9] were “inhibited migration” and “attenuated migration”, respectively. In addition, the apoptosis result in [10] was “limited effect on apoptosis”. The “sensitivity of xenografts re-expressing wild type PTP1B versus mutant protein” value in assay [11] is listed as “more sensitive”.
